Tests used:
PANC-1 = test: Cytotoxicity in human PANC1 cells assessed as reduction in cell viability incubated for 68 hrs by MTT assay; type: functional, cell-based; conditions: PANC-1, 68 h
Summary of the method: (§1)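 Cells were trypsinised and seeded at 5x10^3 cells/well. Compound was added at 0, 0.1, 0.3, 1, 3, 10, 30 and 100 µM for 68 h. MTT (4 mg/mL solution) was then added for 4 h, and the formazan was dissolved in DMSO. Absorbance read at 570 nm. IC50 was derived from % survival across the eight concentrations. Mean ± SD of three independent experiments, each in triplicate.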

HEK293 = test: Cytotoxicity in HEK293 cells assessed as reduction in cell viability incubated for 68 hrs by MTT assay; type: cell-based; conditions: Homo sapiens, HEK293, 68 h; summary of the method: as §1
CHO = test: Cytotoxicity in CHO cells assessed as reduction in cell viability incubated for 68 hrs by MTT assay; type: cell-based; conditions: Cricetulus griseus; summary of the method: as §1
A2780 = test: Cytotoxicity in human A2780 cells assessed as reduction in cell viability incubated for 68 hrs by MTT assay; type: functional, cell-based; conditions: A2780, 68 h; summary of the method: as §1
MCF7 [1] = test: Cytotoxicity in human MCF7 cells assessed as reduction in cell viability incubated for 68 hrs by MTT assay; type: functional, cell-based; conditions: MCF7, 68 h; summary of the method: as §1
ZR-75-1 = test: Cytotoxicity in human ZR-75-1 cells assessed as reduction in cell viability incubated for 68 hrs by MTT assay; type: functional, cell-based; conditions: ZR-75-1, 68 h; summary of the method: as §1
2008 = test: Cytotoxicity in human OV2008 cells assessed as reduction in cell viability incubated for 68 hrs by MTT assay; type: functional, cell-based; conditions: Homo sapiens, 2008, 68 h; summary of the method: as §1
[2] = Cytotoxicity in human CRL1459 cells assessed as reduction in cell viability incubated for 68 hrs by MTT assay; type: cell-based; summary of the method: as §1
MDA-MB-231 = test: Cytotoxicity in human MDA-MB-231 cells assessed as reduction in cell viability incubated for 68 hrs by MTT assay; type: functional, cell-based; conditions: MDA-MB-231, 68 h; summary of the method: as §1
BT-20 = test: Cytotoxicity in human BT20 cells assessed as reduction in cell viability incubated for 68 hrs by MTT assay; type: functional, cell-based; conditions: BT-20, 68 h; summary of the method: as §1
DU-145 = test: Cytotoxicity in human DU145 cells assessed as reduction in cell viability incubated for 68 hrs by MTT assay; type: functional, cell-based; conditions: DU-145, 68 h; summary of the method: as §1
MCF7 [3] = test: Potency index, ratio of IC50 for silybin to IC50 for test compound for cytotoxicity in human MCF7 cells assessed as reduction in cell viability incubated for 68 hrs by MTT assay; type: functional

SMILES: O=C(/C=C/c1cccc(OCc2ccccc2)c1)c1ccccc1
- IC50 (PANC-1): 23.5 µM
- IC50 (HEK293): 14.1 µM
- IC50 (CHO): 22 µM
- IC50 (A2780): 6.7 µM
- IC50 (MCF7 [1]): 9.8 µM
- IC50 (ZR-75-1): 8.5 µM
- IC50 2008: 4.9 µM
- IC50 [2]: 7.8 µM
- IC50 (MDA-MB-231): 20 µM
- IC50 (BT-20): 25.5 µM
- IC50 (DU-145): 42.4 µM

SMILES: O=C(/C=C/c1ccccc1)c1ccccc1 [CHALCONE]
- IC50 (PANC-1): 26 µM
- IC50 (HEK293): 10.7 µM
- IC50 (CHO): 23 µM
- IC50 (A2780): 67.5 µM
- IC50 (MCF7 [1]): 12.6 µM
- IC50 (ZR-75-1): 13.7 µM
- IC50 2008: 33.4 µM
- IC50 [2]: 6.4 µM
- IC50 (MDA-MB-231): 6.7 µM
- IC50 (BT-20): 21.1 µM
- IC50 (DU-145): 50.1 µM

SMILES: O=C(/C=C/c1cccc(OCc2ccccc2)c1)c1ccc(Br)cc1
- IC50 (PANC-1): 2.1 µM
- IC50 (HEK293): 5.4 µM
- IC50 (CHO): 9 µM
- IC50 (A2780): 1.8 µM
- IC50 (MCF7 [1]): 6.5 µM
- IC50 (ZR-75-1): 6.5 µM
- IC50 2008: 1 µM
- IC50 [2]: 5.3 µM
- IC50 (MDA-MB-231): 6.4 µM
- IC50 (BT-20): 7.4 µM
- IC50 (DU-145): 5.7 µM

SMILES: O=C(/C=C/c1cccc(OCc2ccccc2)c1)c1ccccc1Br
- IC50 (PANC-1): 61.2 µM
- IC50 (HEK293): 2.2 µM
- IC50 (CHO): 9.1 µM
- IC50 (A2780): 2.5 µM
- IC50 (MCF7 [1]): 1.6 µM
- IC50 (ZR-75-1): 2.9 µM
- Ratio IC50 (MCF7 [3]): 142
- IC50 2008: 1.2 µM
- IC50 [2]: 2.4 µM
- IC50 (MDA-MB-231): 1.8 µM
- IC50 (BT-20): 1.8 µM
- IC50 (DU-145): 3 µM

SMILES: COc1cc([C@H]2Oc3cc([C@H]4Oc5ccccc5C(=O)[C@@H]4O)ccc3O[C@@H]2CO)ccc1O
- IC50 (MCF7 [1]): 13.8 µM

SMILES: O=C(/C=C/c1cccc(OCc2ccccc2)c1)c1ccc([N+](=O)[O-])cc1
- IC50 (PANC-1): 25.4 µM
- IC50 (HEK293): 59.3 µM
- IC50 (CHO): 82.4 µM
- IC50 (A2780): 56.4 µM
- IC50 (MCF7 [1]): 17.5 µM
- IC50 (ZR-75-1): 37.7 µM
- IC50 2008: 49 µM
- IC50 [2]: 26 µM
- IC50 (MDA-MB-231): 23.3 µM
- IC50 (BT-20): 80.9 µM
- IC50 (DU-145): 52.5 µM

SMILES: O=C(/C=C/c1cccc(OCc2ccccc2)c1)c1ccc(Cl)c(Cl)c1Cl
- IC50 (PANC-1): 2.4 µM
- IC50 (HEK293): 2.4 µM
- IC50 (CHO): 8.6 µM
- IC50 (A2780): 1.5 µM
- IC50 (MCF7 [1]): 2.4 µM
- IC50 (ZR-75-1): 6.2 µM
- IC50 2008: 1.5 µM
- IC50 [2]: 2.5 µM
- IC50 (MDA-MB-231): 2.4 µM
- IC50 (BT-20): 3.9 µM
- IC50 (DU-145): 6.4 µM

SMILES: O=C(/C=C/c1cccc(OCc2ccccc2)c1)c1cccc(Br)c1
- IC50 (PANC-1): 6.4 µM
- IC50 (HEK293): 7.1 µM
- IC50 (CHO): 9.2 µM
- IC50 (A2780): 6.3 µM
- IC50 (MCF7 [1]): 7.9 µM
- IC50 (ZR-75-1): 8.3 µM
- IC50 2008: 5.7 µM
- IC50 [2]: 7.2 µM
- IC50 (MDA-MB-231): 6.9 µM
- IC50 (BT-20): 7.1 µM
- IC50 (DU-145): 9.1 µM

SMILES: O=C(/C=C/c1cccc(OCc2ccccc2)c1)c1ccc(Cl)cc1
- IC50 (PANC-1): 21.3 µM
- IC50 (HEK293): 22.8 µM
- IC50 (CHO): 43.6 µM
- IC50 (A2780): 56.4 µM
- IC50 (MCF7 [1]): 24.8 µM
- IC50 (ZR-75-1): 20 µM
- IC50 2008: 20 µM
- IC50 [2]: 12.8 µM
- IC50 (MDA-MB-231): 21.5 µM
- IC50 (BT-20): 63.2 µM
- IC50 (DU-145): 43.4 µM

SMILES: COc1cc(C2Oc3cc(/C=C/C(=O)c4ccccc4O)ccc3OC2CO)ccc1O (stereo not given)
- IC50 (MCF7 [1]): 12.1 µM

SMILES: Cc1ccc(C(=O)/C=C/c2cccc(OCc3ccccc3)c2)cc1
- IC50 (PANC-1): 41.6 µM
- IC50 (HEK293): 8.2 µM
- IC50 (CHO): 26.4 µM
- IC50 (A2780): 20.5 µM
- IC50 (MCF7 [1]): 21.7 µM
- IC50 (ZR-75-1): 25.8 µM
- IC50 2008: 12.9 µM
- IC50 [2]: 19.8 µM
- IC50 (MDA-MB-231): 15.6 µM
- IC50 (BT-20): 61 µM
- IC50 (DU-145): 25.6 µM

SMILES: O=C(/C=C/c1cccc(OCc2ccccc2)c1)c1ccc(Cl)cc1Cl
- IC50 (PANC-1): 27.2 µM
- IC50 (HEK293): 24.9 µM
- IC50 (CHO): 27.5 µM
- IC50 (A2780): 21.4 µM
- IC50 (MCF7 [1]): 9.4 µM
- IC50 (ZR-75-1): 9.4 µM
- IC50 2008: 5.2 µM
- IC50 [2]: 7.8 µM
- IC50 (MDA-MB-231): 6.8 µM
- IC50 (BT-20): 19.2 µM
- IC50 (DU-145): 27.3 µM

SMILES: COc1ccc(C(=O)/C=C/c2cccc(OCc3ccccc3)c2)cc1
- IC50 (PANC-1): 44.3 µM
- IC50 (HEK293): 79.8 µM
- IC50 (CHO): 22.9 µM
- IC50 (A2780): 38.1 µM
- IC50 (MCF7 [1]): 6 µM
- IC50 (ZR-75-1): 19.9 µM
- IC50 2008: 17.2 µM
- IC50 [2]: 25.4 µM
- IC50 (MDA-MB-231): 12.4 µM
- IC50 (BT-20): 38.3 µM
- IC50 (DU-145): 51.3 µM

SMILES: COc1cc([C@H]2Oc3cc([C@H]4Oc5cc(O)cc(O)c5C(=O)[C@@H]4O)ccc3O[C@@H]2CO)ccc1O [SILYBIN A]
- IC50 (MCF7 [1]): 223 µM
